# Reference: ChEMBL document CHEMBL1147601, “Synthesis, biodistribution and micro-PET imaging of radiolabeled antimitotic agent T138067 analogues” (Bioorg Med Chem Lett, 2004)
# Columns and labels:
# [1] = system: Mus musculus; test: In vivo biodistribution of compound in heart of MCF-7 transfected with IL-1alpha implanted athymic mice at 30 min post iv injection; assay type: ADME, organism-based; conditions: 0.5 h
# In short: (§1)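 Tumor-bearing athymic mice 8 weeks after xenograft implantation; tail-vein iv dose of 1–3 mCi [11C]-labeled tracer (subpharmacologic) in conscious restrained animals. Killed by decapitation under halothane at 30 min. Tissues excised and weighed, decay-corrected radioactivity gamma-counted, expressed as % injected dose/g. Tumor/blood and tumor/muscle ratios taken from these values. Mean ± SD, n=3 mice.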
# [2] = system: Mus musculus; test: In vivo biodistribution of compound in small intestine of MDA-MB-435 implanted athymic mice at 30 min post iv injection; assay type: ADME, organism-based; conditions: 0.5 h; in short: as §1
# [3] = system: Mus musculus; test: In vivo biodistribution of compound in brain of MCF-7 transfected with IL-1alpha implanted athymic mice at 30 min post iv injection; assay type: ADME, organism-based; conditions: 0.5 h; in short: as §1
# [4] = system: Mus musculus; test: In vivo biodistribution of compound in blood of MDA-MB-435 implanted athymic mice at 30 min post iv injection; assay type: ADME, organism-based; conditions: 0.5 h; in short: as §1
# [5] = system: Mus musculus; test: In vivo biodistribution of compound in bone of MDA-MB-435 implanted athymic mice at 30 min post iv injection; assay type: ADME, organism-based, Bone element; conditions: 0.5 h; in short: as §1
# [6] = system: Mus musculus; test: In vivo biodistribution of compound in kidney of MCF-7 transfected with IL-1alpha implanted athymic mice at 30 min post iv injection; assay type: ADME, organism-based; conditions: 0.5 h; in short: as §1
# [7] = system: Mus musculus; test: In vivo biodistribution of compound in small intestine of MCF-7 transfected with IL-1alpha implanted athymic mice at 30 min post iv injection; assay type: ADME, organism-based; conditions: 0.5 h; in short: as §1
# [8] = system: Mus musculus; test: In vivo biodistribution of compound in liver of MCF-7 transfected with IL-1alpha implanted athymic mice at 30 min post iv injection; assay type: ADME, organism-based; conditions: 0.5 h; in short: as §1
# [9] = system: Mus musculus; test: In vivo biodistribution of compound in muscle of MDA-MB-435 implanted athymic mice at 30 min post iv injection; assay type: ADME, organism-based, Muscle tissue; conditions: 0.5 h; in short: as §1
# [10] = system: Mus musculus; test: In vivo biodistribution of compound in muscle of MCF-7 transfected with IL-1alpha implanted athymic mice at 30 min post iv injection; assay type: ADME, organism-based, Muscle tissue; conditions: 0.5 h; in short: as §1
# [11] = system: Mus musculus; test: In vivo biodistribution of compound in lungs of MCF-7 transfected with IL-1alpha implanted athymic mice at 30 min post iv injection; assay type: ADME, organism-based, Lung; conditions: 0.5 h; in short: as §1
# [12] = system: Mus musculus; test: In vivo biodistribution of compound in spleen of MDA-MB-435 implanted athymic mice at 30 min post iv injection; assay type: ADME, organism-based; conditions: 0.5 h; in short: as §1
# [13] = system: Mus musculus; test: In vivo biodistribution of compound in lungs of MDA-MB-435 implanted athymic mice at 30 min post iv injection; assay type: ADME, organism-based, Lung; conditions: 0.5 h; in short: as §1
# [14] = In vivo biodistribution ratio in tumor to that of muscle (T/M ratio) in MDA-MB-435 implanted athymic mice; assay type: functional, Muscle tissue
# In short: (§2)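 Athymic mice 8 weeks after MDA-MB-435 xenograft implantation received a subpharmacologic iv tail-vein dose of the 11C-labelled tracer under conscious restraint. They were killed by decapitation under halothane at 30 min post injection. Tissues were excised and weighed, and decay-corrected radioactivity was gamma-counted as % id/g. The ratio is tumor %id/g over muscle or blood %id/g, given as mean ± SD of n=3 mice.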
# [15] = system: Mus musculus; test: In vivo biodistribution of compound in brain of MDA-MB-435 implanted athymic mice at 30 min post iv injection; assay type: ADME, organism-based; conditions: 0.5 h; in short: as §1
# [16] = system: Mus musculus; test: In vivo biodistribution of compound in bone of MCF-7 transfected with IL-1alpha implanted athymic mice at 30 min post iv injection; assay type: ADME, organism-based, Bone element; conditions: 0.5 h; in short: as §1
# [17] = system: Mus musculus; test: In vivo biodistribution of compound in blood of MCF-7 transfected with IL-1alpha implanted athymic mice at 30 min post iv injection; assay type: ADME, organism-based; conditions: 0.5 h; in short: as §1
# [18] = In vivo biodistribution ratio in tumor to that of blood (T/B ratio) in MDA-MB-435 implanted athymic mice; assay type: functional; in short: as §2
# [19] = system: Mus musculus; test: In vivo biodistribution of compound in liver of MDA-MB-435 implanted athymic mice at 30 min post iv injection; assay type: ADME, organism-based; conditions: 0.5 h; in short: as §1
# [20] = system: Mus musculus; test: In vivo biodistribution of compound in tumor of MCF-7 transfected with IL-1alpha implanted athymic mice at 30 min post iv injection; assay type: ADME, organism-based; conditions: 0.5 h; in short: as §1
# [21] = system: Mus musculus; test: In vivo biodistribution of compound in spleen of MCF-7 transfected with IL-1alpha implanted athymic mice at 30 min post iv injection; assay type: ADME, organism-based; conditions: 0.5 h; in short: as §1
# [22] = system: Mus musculus; test: In vivo biodistribution of compound in tumor of MDA-MB-435 implanted athymic mice at 30 min post iv injection; assay type: ADME, organism-based; conditions: 0.5 h; in short: as §1
# [23] = system: Mus musculus; test: In vivo biodistribution of compound in kidneys of MDA-MB-435 implanted athymic mice at 30 min post iv injection; assay type: ADME, organism-based, Kidney; conditions: 0.5 h; in short: as §1
# [24] = system: Mus musculus; test: In vivo biodistribution ratio in tumor to that of muscle (T/M ratio) in MCF-7 transfected with IL-1alpha implanted athymic mice; assay type: ADME, organism-based, Muscle tissue; in short: as §1
# [25] = In vivo biodistribution ratio in tumor to that of blood (T/B ratio) in MCF-7 transfected with IL-1alpha implanted athymic mice; assay type: ADME, organism-based; conditions: mouse; in short: as §1
# [26] = system: Mus musculus; test: In vivo biodistribution of compound in heart of MDA-MB-435 implanted athymic mice at 30 min post iv injection; assay type: ADME, organism-based; conditions: 0.5 h; in short: as §1
compound,measurement,setting,value
[11CH3]Oc1ccc(NS(=O)(=O)c2c(F)c(F)c(F)c(F)c2F)cc1F,Injected dose/g,[1],1.75%
same,Injected dose/g,[2],6.19%
same,Injected dose/g,[3],1.53%
same,Injected dose/g,[4],0.35%
same,Injected dose/g,[5],1.75%
same,Injected dose/g,[6],3.34%
same,Injected dose/g,[7],5.16%
same,Injected dose/g,[8],6.79%
same,Injected dose/g,[9],1.99%
same,Injected dose/g,[10],1.7%
same,Injected dose/g,[11],4.95%
same,Injected dose/g,[12],2.95%
same,Injected dose/g,[13],9.2%
same,Ratio,[14],1.01
same,Injected dose/g,[15],1.03%
same,Injected dose/g,[16],1.31%
same,Injected dose/g,[17],1.68%
same,Ratio,[18],5.63
same,Injected dose/g,[19],14.92%
same,Injected dose/g,[20],1.51%
same,Injected dose/g,[21],2.01%
same,Injected dose/g,[22],1.92%
same,Injected dose/g,[23],17.62%
same,Ratio,[24],0.89
same,Kp,[25],0.94
same,Injected dose/g,[26],8.54%
